From PubChem BioAssay
NTR1 ag: NTR1 (human) agonism. P30989. NTR1-U2OS beta-arrestin-GFP spot imaging, agonist mode. activation, % at 20 µM. actives 0.17% (n = 330,000);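 active = activation at or above 40% of the spot to cytoplasm intensity ratio, with at least 20 cells analyzed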;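 also: 0% = DMSO without peptide and 100% = 100 nM NTR1 peptide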
Target sequence (P30989 whole entry, looked up): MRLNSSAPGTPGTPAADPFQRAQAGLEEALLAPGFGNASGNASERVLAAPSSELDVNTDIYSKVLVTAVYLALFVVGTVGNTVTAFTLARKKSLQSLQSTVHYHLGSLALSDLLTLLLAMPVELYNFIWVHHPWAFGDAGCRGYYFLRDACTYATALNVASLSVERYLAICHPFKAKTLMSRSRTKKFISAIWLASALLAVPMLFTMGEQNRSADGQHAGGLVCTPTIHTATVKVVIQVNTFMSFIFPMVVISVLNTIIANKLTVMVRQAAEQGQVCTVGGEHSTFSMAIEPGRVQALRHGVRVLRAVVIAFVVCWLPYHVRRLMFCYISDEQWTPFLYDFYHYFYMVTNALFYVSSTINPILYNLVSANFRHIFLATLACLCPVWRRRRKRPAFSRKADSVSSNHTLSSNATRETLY
TLR4-MyD88 BLA: blocks binding of human TLR4 to MyD88; actives 0.18% (n = 200,000); inhibition, % at 8.4 µM; AID 861; HeLa CL3-4 TLR4/MyD88 BLA complementation, FRET ratio; O00206+Q99836; in the data active = inhibition above about 25%;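 also: 0% = vehicle and 100% = reference inhibitor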
NOD2 RIPK2 PPI: blocks binding of human NOD2 to RIPK2; O43353; CHO BLA complementation NOD2-RIPK2, CCF4 ratio; inhibition, % at 4.98 µM; actives 0.38% (n = 360,000); AID 624267; in the data active = inhibition above about 21%;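 also: 0% = vehicle only and 100% = reference blocker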
MC4R antag cAMP: antagonists of human melanocortin 4 receptor (MC4R) | P32245 | MC4R-expressing cells, MTII-stimulated cAMP, LANCE TR-FRET | inhibition, % at 6.5 µM | actives 0.48% (n = 360,000) | AID 540295;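 active = inhibition above its plate's cutoff, the mean of tested wells on that plate plus 3 SD, cut at about 29% in these data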;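 also: 0% = Melanotan II alone and 100% = Melanotan II plus saturating MCL0020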
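Assay system: U2OS-MC4R stable cell line; Also added: Melanotan II; Technique: Eu-cAMP/anti-cAMP TR-FRET, emission 671 nm; Times: 30-min compound, 1-h challenge, 1-h detection, room temperature.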
MC4R ag barr: activates human MC4R beta-arrestin recruitment; U2OS MC4R beta-arrestin complementation, luminescence; percent of melanotan II response, DMSO zero; activation, % at 8.9 µM; actives 0.98% (n = 360,000); AID 540308;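 active = activation above a per-plate cutoff, the mean activation of sample wells on that plate plus 3 SD, cut at about 8% in these data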
TLR9-MyD88 block: TLR9-MyD88 interaction inhibition. Q9NR96+Q99836. CHO BLA complementation TLR9-MyD88, CCF4 FRET ratio. inhibition, % at 4.98 µM. actives 0.21% (n = 340,000). AID 504734;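 active = inhibition above the mean over all tested compounds plus 3 SD, cut at about 21% in these data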;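 also: 0% = DMSO only wells and 100% = clavulanate BLA inhibitor control wells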
NOD2-RIPK2 conf: NOD2-RIPK2 interaction inhibition confirmed | shares compounds with NOD2 RIPK2 PPI | CHO cells, NOD2-RIPK2 BLA complementation, CCF4 FRET | inhibition, % at 4.98 µM | actives 70% (n = 1,200) | AID 624370;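 active = mean inhibition across replicates above a set limit taken from the earlier primary screen, cut at about 21% in these data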;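 also: 0% = DMSO-only wells and the high end = clavulanate BLA-blocked wells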
NOD2 BLA counter: counter-screen for NOD2-RIPK2 interaction inhibitors: BLA reporter; shares compounds with NOD2 RIPK2 PPI; CHO BLA reporter, CCF4 FRET ratio, counterscreen; inhibition, % at 4.98 µM; actives 57% (n = 1,200); AID 624371;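 active = mean inhibition above the low-control mean inhibition plus three low-control SD, cut at about 11% in these data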;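 also: 0% = DMSO only wells and 100% = clavulanate high control wells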
Starred values were filed as active, the others as inactive; . = no result given. Hits are enriched below; roughly 1.9% of the tested compounds scored in any of these assays.

SMILES	NTR1 ag	TLR4-MyD88 BLA	NOD2 RIPK2 PPI	MC4R antag cAMP	MC4R ag barr	TLR9-MyD88 block	NOD2-RIPK2 conf	NOD2 BLA counter
Cc1noc(C)c1-c1ccc2ncnc(NCC3CCCCN3C)c2c1 (stereo not drawn)	0	.	5	10	1	3	.	.
O=C(/C=C/N1CCOCC1)c1coc2ccccc12	0	2	29*	-1	1	-5	-2	-8
O=C(NC(=S)Nc1sc2c(c1C(=O)O)CCCC2)c1ccccc1	4	.	35*	12	0	-1	1	-7
N#CC1C(=O)c2ccccc2C1c1ccccc1 (stereo not drawn)	.	.	48*	-1	-2	7	-6	0
CC[C@@H](C)[C@H](NC(=O)OC(C)(C)C)c1nnc(S(=O)(=O)Cc2cc(C)ccc2C)o1	-1	11	59*	22	-3	-2	53*	-4
COc1cccc(CC2(CO)CCN(S(=O)(=O)c3ccc(OC)cc3OC)CC2)c1	1	.	-2	4	0	-14	.	.
COc1ccc(OC)c(NC(=O)CSc2ncccc2C(=O)O)c1	0	-1	-9	0	0	1	.	.
CC(C)(C)NC(=O)C(c1ccnc2ccccc12)n1c(=O)c(-c2cc3ccccc3[nH]2)nc2ccccc21 (stereo not drawn)	.	.	49*	.	.	.	46*	65*
Nc1c(C(=O)Nc2ccc(Br)cc2)sc2nc(-c3ccco3)ccc12	4	23	26*	3	-2	36*	67*	66*
COc1ccc(CCN2C(=O)C=CC2=O)cc1OC	.	.	43*	14	-4	7	51*	12*
CN(CC1COCCO1)c1nc2nonc2nc1N1CCSCC1 (stereo not drawn)	0	-23	34*	5	1	-16	-2	2
COc1ccc(-c2cc(CNc3nc(NC(C)C)nc4cc(-c5ccccc5)sc34)on2)cc1	.	.	-15	2	-2	.	.	.
COc1ccc(-c2cc3ccc(OCC(C)=O)cc3oc2=O)cc1	-1	.	1	12	-1	-8	.	.
CC1(c2nnnn2Cc2ccccc2)CCC(=O)N1CCc1ccc(O)cc1 (stereo not drawn)	.	.	-13	.	.	.	.	.
C/C(=N\Nc1ccc(Cl)c(C(=O)O)c1)c1ccc(N2CCOCC2)cc1	1	.	3	-12	0	-11	.	.
CC(=O)Nc1ccc(NC(=O)c2ccc(NS(=O)(=O)c3cc(C(C)(C)C)ccc3C)cc2)cc1	2	10	39*	3	6	5	-34	-8
Cc1cccn2c(=O)c3cc(C(=O)NCc4ccco4)c(=N)n(CCc4ccccc4)c3nc12	16	.	1	21	0	-18	.	.
CC(=O)OCCCNc1cc(Sc2nc3ccccc3s2)c2nonc2c1[N+](=O)[O-]	3	15	-7	-41	-4	1	.	.
CC(=O)Nc1cccc(-c2ccnc3c2CC(C)(C(=O)NCc2ccncc2)O3)c1 (stereo not drawn)	.	.	21*	5	-2	.	4	-1
Cc1ccc(NC(=O)Cn2ncc(Cl)c(Cl)c2=O)cc1S(=O)(=O)N1CCCCC1	-1	.	34*	25	-5	1	43*	10*
CCOC(=O)c1c(C)[nH]c(C2=NNC(=Nc3ccc(OCC)cc3)SC2)c1C	.	-6	35*	3	5	5	-1	-6
CCOc1cc(/C=C2\C(=O)ON=C2c2ccccc2)ccc1OC	16	.	-4	13	-1	-1	.	.
COCCC(=O)N1CCC(Oc2ccc(C(=O)NCCC3=CCCCC3)cc2)CC1	-2	.	9	7	-1	-11	.	.
O=C1c2cccc3cccc(c23)C(=O)N1Cc1cccnc1	0	.	-6	12	-2	9	.	.
CC(C)(C)NC(=O)C(c1ccccc1F)n1c(=O)c(-c2cc3ccccc3[nH]2)nc2ccccc21 (stereo not drawn)	.	.	50*	.	.	.	46*	68*
CC(C)C(=O)N1CCN(c2ccc(NC(=O)c3ccc([N+](=O)[O-])o3)cc2Cl)CC1	.	17	26*	-9	-2	6	23*	8
